Assay results as given in ChEMBL document CHEMBL4024772, “Aniline-Based Inhibitors of Influenza H1N1 Virus Acting on Hemagglutinin-Mediated Fusion” (J Med Chem, 2018).
Activity calls are given as the source filed them. No cut-off for these calls is given here.

What was measured:
[1] = Antiviral activity against Influenza A virus (A/Virginia/ATCC3/2009(H1N1)) infected in MDCK cells assessed as inhibition of virus-induced cytopathicity after 72 hrs by microscopic method; type: functional, cell-based, Influenza A virus (A/Virginia/03/2009(H1N1))
Procedure, shortened: (§1)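 MDCK cells infected with influenza virus; viral cytopathic effect scored microscopically at 3 days post infection and confirmed by colorimetric formazan-based MTS viability assay. EC50 is the concentration giving 50% inhibition of viral cytopathicity. For A/HK/7/87 (H3N2) and B/HongKong/5/1972, the highest tested concentration was 100 μM.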

Influenza A virus [2] = assay: Antiviral activity against Influenza A virus (A/Puerto Rico/8/34(H1N1)) infected in MDCK cells assessed as inhibition of virus-induced cytopathicity after 72 hrs by microscopic method; type: functional, cell-based; details: A/Puerto Rico/8/1934(H1N1); procedure, shortened: as §1
Influenza A virus [3] = assay: Antiviral activity against Influenza A virus (A/Puerto Rico/8/34(H1N1)) infected in MDCK cells assessed as inhibition of virus-induced cytopathicity after 72 hrs by MTS assay; type: functional, cell-based; details: A/Puerto Rico/8/1934(H1N1); procedure, shortened: as §1
[4] = tested on: Influenza A virus (A/Hong Kong/7/1987(H3N2)); assay: Antiviral activity against Influenza A virus (A/Hong Kong/7/1987(H3N2)) infected in MDCK cells assessed as inhibition of virus-induced cytopathicity at 100 uM after 72 hrs; type: functional, cell-based; procedure, shortened: as §1
Influenza B virus = assay: Antiviral activity against Influenza B virus (B/Hong Kong/05/1972) infected in MDCK cells assessed as inhibition of virus-induced cytopathicity at 100 uM after 72 hrs; type: functional, cell-based; procedure, shortened: as §1
[5] = Antiviral activity against Influenza A virus (A/Virginia/ATCC3/2009(H1N1)) infected in MDCK cells assessed as inhibition of virus-induced cytopathicity after 72 hrs by MTS assay; type: functional, cell-based, Influenza A virus (A/Virginia/03/2009(H1N1)); procedure, shortened: as §1
[6] = Cytotoxicity against MDCK cells assessed as decrease in cell viability after 72 hrs by MTS assay; type: cell-based, Canis lupus familiaris; details: dog
Procedure, shortened: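 Uninfected MDCK cells exposed to compound alongside the antiviral assay. Viability was read by colorimetric formazan-based MTS assay, and CC50 is the concentration giving 50% cytotoxicity.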

[7] = Cytotoxicity against MDCK cells assessed as effect on cell morphology after 72 hrs by microscopic method; type: cell-based, Canis lupus familiaris; details: dog
Procedure, shortened: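 MDCK cells examined microscopically alongside the antiviral assay. MCC is the minimum compound concentration causing a microscopically detectable alteration of normal cell morphology.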

Human respirovirus 3 = assay: Antiviral activity against Parainfluenza virus 3 infected in African green monkey Vero cells assessed as inhibition of virus-induced cytopathicity after 3 to 6 days by microscopic method; type: functional; details: Human respirovirus 3, Vero
[8] = (§2) Inhibition of HeLa cell expressing Influenza A virus (A/duck/Hunan/795/2002(H5N1)) hemagglutinin H5-mediated polykaryon formation preincubated for 15 mins followed by 5 mins of exposure to compound diluted in acidified PBS-CM of pH 5.2 and subsequent incubation with medium containing 10% fetal calf serum for 3 hrs by Giemsa staining-based inverted microscopy
Procedure, shortened: (§3)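 HA-transfected cells preincubated with compound, briefly exposed to pH 5.2 to trigger fusion, then kept in medium 3 h for polykaryon formation. Polykaryons were counted in microscopic fields. EC50 is the concentration giving 50% of the polykaryon number of the no-compound control (mean ± SEM, n = 3). Single-concentration tests used 100 μM.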

[9] = as §2, with “(A/Puerto Rico/8/34(H1N1))” for “(A/duck/Hunan/795/2002(H5N1))”, “H1-mediated” for “H5-mediated”; parameters: species or system Influenza A virus (A/Puerto Rico/8/1934(H1N1)); procedure, shortened: as §3
[10] = Inhibition of Influenza A virus (A/Puerto Rico/8/34(H1N1)) neuraminidase using fetuin as substrate; parameters: species or system Influenza A virus (A/Puerto Rico/8/1934(H1N1))
[11] = tested on: Influenza A virus (A/Puerto Rico/8/1934(H1N1)); assay: as §2, with “(A/Puerto Rico/8/34(H1N1))” for “(A/duck/Hunan/795/2002(H5N1))”, “H1-mediated” for “H5-mediated”, “formation at 100 uM” for “formation”, “microscopy relative to control” for “microscopy”; procedure, shortened: as §3
Influenza A virus [12] = assay: Binding affinity to recombinant Influenza A virus polyhistidine-tagged hemagglutinin H5 expressed in baculovirus infected insect Sf9 cells at 100 uM by STD NMR method
Procedure, shortened: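 Saturation-transfer difference NMR with 100 μM compound and 1 μM recombinant H5 HA in 20 mM phosphate pH 7.5, 150 mM NaCl, 100% 2H2O, at 25 °C on a 900 MHz spectrometer with cryoprobe. Relative STD signals were derived per proton.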

[13] = tested on: Influenza A virus (A/duck/Hunan/795/2002(H5N1)); assay: as §2, with “formation at 100 uM” for “formation”, “microscopy relative to control” for “microscopy”; procedure, shortened: as §3
[14] = tested on: Influenza A virus (A/X-31(H3N2)); assay: as §2, with “(A/X-31(H3N2))” for “(A/duck/Hunan/795/2002(H5N1))”, “H3-mediated” for “H5-mediated”, “5” for “5.2”
Procedure, shortened: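 Polykaryon assay with cells transfected with H3 HA (A/X31). Cells were preincubated with compound, exposed to low pH to induce cell–cell fusion, then kept in medium 3 h. Polykaryons were counted microscopically relative to the no-compound control.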

[15] = tested on: Vesicular stomatitis virus; assay: Antiviral activity against Vesicular stomatitis virus assessed as inhibition of virus-induced cytopathicity after 3 to 6 days by cell-based microscopic method; type: functional

Compound	EC50 [1] [µM]	EC50 (Influenza A virus [2]) [µM]	EC50 (Influenza A virus [3]) [µM]	inhibition [4]	inhibition (Influenza B virus)	EC50 [5] [µM]	CC50 at 72 h [6] [µM]	MCC at 72 h [7] [µM]	EC50 (Human respirovirus 3) [µM]	EC50 [8] [µM]	EC50 [9] [µM]	IC50 [10] [µM]	inhibition [11] [%]	Activity (Influenza A virus [12])	inhibition [13] [%]	inhibition [14]	EC50 [15] [µM]
Fc1cc(F)cc(NCC23CC4CC(CC(C4)C2)C3)c1	0.21	> 100	> 100	inactive	inactive	0.12	1.9	2									
FC(F)(F)c1ccccc1NCC12CC3CC(CC(C3)C1)C2									9								
CC(C)c1ccccc1NCCN1CCCCC1	1.7	4.6	5.5	inactive	inactive	1.5	> 100	100		39.6	10.1	> 100	100	Active	100	inactive	
Brc1ccccc1NCCN1CCCCC1	45	45	48	inactive	inactive	47	> 100	> 100									
COc1ccccc1NCCN1CCCCC1	32	> 100	> 100	inactive	inactive	8.3	> 100	> 100									
CC(C)c1ccccc1NCCC12CC3CC(CC(C3)C1)C2	< 0.8	> 100	> 100	inactive	inactive	< 0.8	1.6	4									
CC(C)c1ccccc1NCCN1CCCC1	17	23	39	inactive	inactive	8	> 100	> 100									
NC12CC3CC(CC(C3)C1)C2 [AMANTADINE]	> 500	85	178			> 500	> 500	> 500									
Fc1cc(NCC23CC4CC(CC(C4)C2)C3)cc(C(F)(F)F)c1																	12
CC(C)c1ccccc1NCCN1CCCCCC1	1.6	8.4	8.9	inactive	inactive	1.3	52	100						Active			
CC(C)c1ccccc1OCCN1CCCCC1	0.89	30	15	inactive	inactive	1	> 100	≥ 100									
CC(C)c1ccccc1NCC12CC3CC(CC(C3)C1)C2	0.8	> 100	> 100	inactive	inactive	< 0.8	3.4	4									
CC(C)c1ccccc1OCCN1CCCCCC1	2.6	> 100	> 100	inactive	inactive	2	26	20									45
NC(=O)c1ncn([C@@H]2O[C@H](CO)[C@@H](O)[C@H]2O)n1 [RIBAVIRIN]	12	16	45			9.8	> 100	≥ 100									
